pIC50: −log10 of the molar value. Active and inactive are the calls of the source. No cut-off for these calls is given here.
Columns and labels:
Aorta [1] = experiment: Antiangiogenic activity in Wistar rat thoracic aortic rings assessed as inhibition of microvessel sprouting at 25 uM after 7 days by phase-contrst microscopy; assay type: functional; settings: 168 h
Outline: (§1)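 Thoracic aorta from six-week-old SPF male Wistar rat, everted, cut into 1-mm rings, embedded in porcine tendon collagen gel (30 min, 37 °C). Rings overlaid with RPMI 1640 plus 1% TIS+ containing compound doses or DMSO; 7 days at 37 °C, 5% CO2. Sprout length from cut end to capillary mid-point by phase-contrast microscopy; mean ± SD, n = 6.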

HUVEC [2] = experiment: Antiangiogenic activity in HUVEC assessed as inhibition of tubule formation after 12 hrs by inverted light microscopy; assay type: functional, cell-based; settings: Homo sapiens
Outline: (§2)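 Cells suspended in HuMedia EG2 with graded doses or DMSO vehicle, seeded onto solidified Matrigel and incubated 12 h at 37 °C, 5% CO2. Capillary-like tube length measured microscopically against vehicle control; mean ± SD, n = 5.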

HUVEC [3] = experiment: Antiangiogenic activity in HUVEC assessed as inhibition of VEGF-induced cell migration at 50 uM after 6 hrs by boyden chamber assay; assay type: functional, cell-based; settings: Homo sapiens
HUVEC [4] = experiment: Antiangiogenic activity in HUVEC assessed as inhibition of cell proliferation after 72 hrs by WST-8-based spectrophotometry; assay type: functional; settings: Homo sapiens
Outline: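 Cells seeded in HuMedia EG2, 24 h at 37 °C, 5% CO2, then fresh medium with graded doses or DMSO vehicle for 72 h. Proliferation read by WST-8 at 450 nm; mean ± SD, n = 5; IC50 from dose–response.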

[5] = biological target: T1, Mitogen-activated protein kinase; ERK1/ERK2 (Homo sapiens) (UniProt P27361+P28482); experiment: Inhibition of VEGF-induced Erk1/2 phosphorylation in HUVEC at 2.5 to 10 uM pretreated for 60 mins prior VEGF stimulation measured after 10 mins by Western blotting; assay type: protein assay; settings: TDE = time-dependent effect
Outline: (§3)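 Cells pretreated 1 h with 0–10 µM compound or DMSO, then stimulated with VEGF (10 ng/mL) for 10 min, PBS-washed, lysed with M-PER, protein by microBCA. Blots probed for phospho-Erk1/2 or phospho-Akt (4 °C overnight) and total Erk1/2 or Akt (room temperature); chemiluminescent detection; mean ± SD, n = 3.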

[6] = biological target: T1, Mitogen-activated protein kinase; ERK1/ERK2 (Homo sapiens); experiment: Inhibition of VEGF-induced Erk1/2 phosphorylation in HUVEC pretreated for 60 mins prior VEGF stimulation measured after 10 mins by Western blotting; assay type: protein assay; outline: as §3
HUVEC [7] = experiment: Antiangiogenic activity in HUVEC assessed as inhibition of tubule formation at 5 uM after 12 hrs by inverted light microscopy; assay type: functional, cell-based; settings: Homo sapiens; outline: as §2
HUVEC [8] = experiment: Antiangiogenic activity in HUVEC assessed as inhibition of tubule formation at 20 uM after 12 hrs by inverted light microscopy; assay type: functional, cell-based; settings: Homo sapiens; outline: as §2
HUVEC [9] = experiment: Inhibition of VEGF-induced Akt phosphorylation in HUVEC at 2.5 to 10 uM pretreated for 60 mins prior VEGF stimulation measured after 10 mins by Western blotting; assay type: cell-based; settings: Homo sapiens; outline: as §3
Aorta [10] = experiment: Antiangiogenic activity in Wistar rat thoracic aortic rings assessed as inhibition of microvessel sprouting after 7 days by phase-contrst microscopy; assay type: functional, tissue-based; outline: as §1

T1 sequence (P27361 whole entry, looked up): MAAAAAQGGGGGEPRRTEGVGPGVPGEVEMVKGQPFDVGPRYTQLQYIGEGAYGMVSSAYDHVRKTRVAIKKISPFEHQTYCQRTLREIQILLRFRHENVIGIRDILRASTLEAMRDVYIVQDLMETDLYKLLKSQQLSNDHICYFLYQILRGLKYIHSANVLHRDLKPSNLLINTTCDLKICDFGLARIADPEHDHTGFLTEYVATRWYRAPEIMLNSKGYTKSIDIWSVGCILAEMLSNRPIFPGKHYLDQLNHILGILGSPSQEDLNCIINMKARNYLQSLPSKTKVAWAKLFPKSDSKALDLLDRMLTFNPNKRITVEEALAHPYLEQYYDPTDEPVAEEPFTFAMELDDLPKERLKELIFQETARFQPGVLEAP
T1 sequence (P28482 whole entry, looked up): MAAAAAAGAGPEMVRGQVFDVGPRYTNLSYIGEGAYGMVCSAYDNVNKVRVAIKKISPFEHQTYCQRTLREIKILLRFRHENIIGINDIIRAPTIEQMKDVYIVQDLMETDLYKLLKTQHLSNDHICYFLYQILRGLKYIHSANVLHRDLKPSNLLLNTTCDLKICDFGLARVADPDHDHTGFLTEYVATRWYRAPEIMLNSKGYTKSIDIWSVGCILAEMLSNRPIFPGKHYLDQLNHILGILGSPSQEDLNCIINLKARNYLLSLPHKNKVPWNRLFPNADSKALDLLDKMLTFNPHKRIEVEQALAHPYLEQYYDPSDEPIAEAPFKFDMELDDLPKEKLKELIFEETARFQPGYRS

SMILES | inhibition at 25 µM (Aorta [1]) [%] | also measured
C=C1C(=O)O[C@@H]2C[C@@H]3[C@]4(CC[C@]5(C)[C@@H]([C@H](C)CC/C=C(\C)C=O)CC[C@@]35C)C[C@]4(CCC(=O)Oc3ccccc3)[C@H]12 | 10 | –
C=C1C(=O)O[C@@H]2C[C@@H]3[C@]4(CC[C@]5(C)[C@@H]([C@H](C)CC/C=C(\C)C=O)CC[C@@]35C)C[C@]4(CCC(=O)N[C@@H](Cc3ccccc3)C(=O)OC)[C@H]12 | 10 | –
C=C1C(=O)O[C@@H]2C[C@@H]3[C@]4(CC[C@]5(C)[C@@H]([C@H](C)CC/C=C(\C)C=O)CC[C@@]35C)C[C@]4(CCC(=O)NC(C)(C)C)[C@H]12 | 10 | –
C=C1C(=O)O[C@@H]2C[C@@H]3[C@]4(CC[C@]5(C)[C@@H]([C@H](C)CC/C=C(\C)C=O)CC[C@@]35C)C[C@]4(CCC(=O)NCCCC)[C@H]12 | 10 | –
C=C1C(=O)O[C@@H]2C[C@@H]3[C@]4(CC[C@]5(C)[C@@H]([C@H](C)CC/C=C(\C)C=O)CC[C@@]35C)C[C@]4(CCC(=O)N3C(=O)CCC3=O)[C@H]12 | 10 | –
C=C1C(=O)O[C@@H]2C[C@@H]3[C@]4(CC[C@]5(C)[C@@H]([C@H](C)CC/C=C(\C)COC(=O)c6ccccc6)CC[C@@]35C)C[C@]4(CCC(=O)OC)[C@H]12 | 10 | –
C=C1C(=O)O[C@@H]2C[C@@H]3[C@]4(CC[C@]5(C)[C@@H]([C@H](C)CC/C=C(\C)COC(=O)c6ccncc6)CC[C@@]35C)C[C@]4(CCC(=O)OC)[C@H]12 | 10 | –
C=C1C(=O)O[C@@H]2C[C@@H]3[C@]4(CC[C@]5(C)[C@@H]([C@H](C)CC/C=C(\C)COC(=O)c6ccc7ccccc7n6)CC[C@@]35C)C[C@]4(CCC(=O)OC)[C@H]12 | 10 | –
C=C1C(=O)O[C@H]2C[C@@H]3[C@@]4(CC[C@]5(C)[C@H]([C@@H](C)CC/C=C(\C)C=O)CC[C@@]35C)C[C@]4(CCC(=O)OC)[C@@H]12 [CORONALOLIDE METHYL ESTER] | 10 | –
C=C1C(=O)O[C@@H]2C[C@@H]3[C@]4(CC[C@]5(C)[C@@H]([C@H](C)CC/C=C(\C)C=O)CC[C@@]35C)C[C@]4(CCC(=O)O)[C@H]12 [CORONALOLIDE] | 85 | –
C=C1C(=O)O[C@@H]2C[C@@H]3[C@]4(CC[C@]5(C)[C@@H]([C@H](C)CC/C=C(\C)CO)CC[C@@]35C)C[C@]4(CCC(=O)OC)[C@H]12 [SOOTEPIN A] | 10 | –
C=C1C(=O)O[C@@H]2C[C@@H]3[C@]4(CC[C@]5(C)[C@@H]([C@H](C)CCC=C(C)C)CC[C@@]35C)C[C@]4(CCC(=O)O)[C@H]12 [SOOTEPIN B] | 100 | pIC50 (HUVEC [2]): 4.95; inhibition (HUVEC [2]): Dose-dependent effect; Activity (HUVEC [3]): inactive; Activity (HUVEC [4]): Dose-dependent effect; pIC50 (HUVEC [4]): 5.92; inhibition [5]: tde; inhibition [6]: Dose-dependent effect; inhibition (HUVEC [7]): Active; inhibition (HUVEC [8]): Active; inhibition (HUVEC [9]): inactive; inhibition (Aorta [10]): Dose-dependent effect; pIC50 (Aorta [10]; 168 h): 5.35
C=C(C)[C@@H]1CC[C@@H]2[C@]3(CC[C@]4(C)[C@@H]([C@H](C)CCC=C(C)C)CC[C@@]24C)C[C@]13CCC(=O)O [SOOTEPIN E] | 92 | –
C=C1C(=O)O[C@@H]2C[C@@H]3[C@]4(CC[C@]5(C)[C@@H]([C@H](C)CCC=C(C)C)CC[C@@]35C)C[C@]4(CCC(=O)OC)[C@H]12 [TUBIFEROLIDE METHYL ESTER] | 40 | –
